Test results taken from BindingDB's records for doi:10.1016/j.ejmech.2017.02.062 (Padmashri Vikhe Patil College of Arts, 2017).
pIC50: −log10 of the molar value.

Biological target: T1, Retinoblastoma-associated protein (Homo sapiens, UniProt P06400)
T1 sequence (P06400 whole entry): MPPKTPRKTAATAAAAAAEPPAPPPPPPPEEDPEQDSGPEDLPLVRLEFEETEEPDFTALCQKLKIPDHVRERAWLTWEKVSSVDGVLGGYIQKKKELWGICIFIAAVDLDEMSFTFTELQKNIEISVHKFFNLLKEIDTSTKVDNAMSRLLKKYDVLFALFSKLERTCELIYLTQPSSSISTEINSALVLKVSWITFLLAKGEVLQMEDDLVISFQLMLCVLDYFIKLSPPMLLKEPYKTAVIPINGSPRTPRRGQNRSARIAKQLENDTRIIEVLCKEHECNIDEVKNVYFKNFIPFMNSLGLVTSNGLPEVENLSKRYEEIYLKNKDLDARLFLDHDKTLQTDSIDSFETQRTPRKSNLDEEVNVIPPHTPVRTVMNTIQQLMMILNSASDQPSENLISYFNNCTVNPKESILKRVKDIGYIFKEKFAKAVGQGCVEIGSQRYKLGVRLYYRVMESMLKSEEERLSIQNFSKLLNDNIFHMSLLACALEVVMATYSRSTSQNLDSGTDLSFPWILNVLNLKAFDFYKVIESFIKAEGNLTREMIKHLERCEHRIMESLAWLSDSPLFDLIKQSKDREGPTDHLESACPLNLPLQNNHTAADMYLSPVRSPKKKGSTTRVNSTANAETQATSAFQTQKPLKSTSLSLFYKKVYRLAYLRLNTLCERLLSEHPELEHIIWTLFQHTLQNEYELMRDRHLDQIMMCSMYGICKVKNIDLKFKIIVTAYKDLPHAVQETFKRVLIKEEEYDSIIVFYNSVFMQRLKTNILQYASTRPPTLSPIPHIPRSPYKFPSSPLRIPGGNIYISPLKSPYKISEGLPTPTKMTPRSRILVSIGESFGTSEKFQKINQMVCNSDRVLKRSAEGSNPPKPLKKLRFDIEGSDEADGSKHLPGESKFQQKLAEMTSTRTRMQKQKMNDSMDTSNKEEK
Test: ChEBML_1684306

SMILES | pIC50
Cc1ccc(CNC2CCc3c(n(C)c4ccccc34)C2)cc1 (stereo not drawn) | 5.46
Cc1ccc2[nH]c3c(c2c1)CCC(NCc1ccccc1)C3 (stereo not drawn) | 5.66
O=S(=O)(NC1CCc2c([nH]c3ccccc23)C1)c1ccc(F)cc1 (stereo not drawn) | 5.02
O=C(NC1CCc2c([nH]c3ccccc23)C1)c1ccccc1F (stereo not drawn) | < 4.00
Cc1ccc2[nH]c3c(c2c1)CCC(NC1CCC(C)C1)C3 (stereo not drawn) | 5.70
CC1CCC(NC2CCc3c([nH]c4ccccc34)C2)C1 (stereo not drawn) | 4.76
O=S(=O)(NC1CCCc2c1[nH]c1ccccc21)c1ccc(F)cc1 (stereo not drawn) | 5.04
c1ccc2c3c([nH]c2c1)C(NC1CCCCC1)CCC3 (stereo not drawn) | 4.82
Cc1ccc(CNC2CCc3c([nH]c4ccc(C)cc34)C2)cc1 (stereo not drawn) | 5.54
N#Cc1ccc(S(=O)(=O)NC2CCCc3c2[nH]c2ccccc32)cc1 (stereo not drawn) | < 4.00
Cc1ccc(CNC2CCc3c([nH]c4ccccc34)C2)cc1 (stereo not drawn) | 5.39
c1ccc2c3c([nH]c2c1)CC(NC1CCOCC1)CC3 (stereo not drawn) | < 4.00
O=S(=O)(NC1CCCc2c1[nH]c1ccccc21)c1cccnc1 (stereo not drawn) | < 4.00
c1ccc2c3c([nH]c2c1)CC(NC1CCCCC1)CC3 (stereo not drawn) | 4.96
N#Cc1ccc(S(=O)(=O)NC2CCc3c([nH]c4ccccc34)C2)cc1 (stereo not drawn) | < 4.00
COc1cccc(C(=O)NC2CCc3c([nH]c4ccccc34)C2)c1 (stereo not drawn) | < 4.00
O=S(=O)(NC1CCc2c([nH]c3ccccc23)C1)c1cccnc1 (stereo not drawn) | < 4.00
O=C(NC1CCc2c([nH]c3ccccc23)C1)c1cccc(F)c1 (stereo not drawn) | 4.00
c1ccc(CNC2CCc3c([nH]c4ccccc34)C2)cc1 (stereo not drawn) | 5.16
c1ccc2c3c([nH]c2c1)C(NC1CCCC1)CCC3 (stereo not drawn) | 5.00
CC1CCC(NC2CCCc3c2[nH]c2ccc([N+](=O)[O-])cc32)C1 (stereo not drawn) | 5.32
c1ccc2c3c([nH]c2c1)CC(NC1CCCC1)CC3 (stereo not drawn) | 5.00

Biological target: T1, Retinoblastoma-associated protein
Test: Inhibition of retinoblastoma protein phosphorylation in human MDA-MB-231 cells after 16 hrs by Hoechst 33342 staining based fluorescence assay
Method in brief: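 Fixation in 3.7% formaldehyde, 0.1% Triton X permeabilization, anti-pRb primary with Dylight 549 secondary; nuclei counterstained with Hoechst 33342; high-content imaging on ArrayScan reader.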

SMILES | pIC50
CC1CCC(NC2CCCc3c2[nH]c2ccccc32)C1 (stereo not drawn) | 4.82
